# From PMC2906776 (Bioorganic & medicinal chemistry, 2009)
# Key:
# [1] = system: MCF-7 cells; conditions: cited from earlier work
# [2] = system: ER(+) Ishikawa cells; test: Induction of alkaline phosphatase in Ishikawa cells; assay type: cell-based, human
# [3] = assay type: in vitro ADME, human; conditions: four days
# [4] = system: T47D/neo cells; test: ERE activation, luciferase reporter in T47D/neo cells; assay type: cell-based, human; conditions: read-out: EC50 ERE-luciferase activation, classical ER-dependent
# In short: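 T47D:A18/neo stable transfectants were grown in RPMI 1640 with 10% FBS and G418 (500 µg/mL), then held 3 days in phenol red-free, E2-depleted RPMI with G418. 8 × 10^6 cells were electroporated with ERE-tk-Luc (5 µg) plus pCMVβ β-gal (1 µg). The next day, test compound (10^-9–10^-7 mol/L), E2 (10^-9 mol/L) or ethanol vehicle was added for 18 h. Luciferase luminescence was normalized to β-gal.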
compound,measurement,setting,value
17-beta estradiol [Compound E2],Potency of E2 relative to the E2–dendrimer conjugate,[1],3–4 orders of magnitude
"NC[C@H]1O[C@@H]2O[C@H]3[C@H](O)[C@@H](O)[C@@H](O[C@H]4[C@H](O)[C@@H](O)[C@@H](O[C@H]5[C@H](O)[C@@H](O)[C@@H](O[C@H]6[C@H](O)[C@@H](O)[C@@H](O[C@H]7[C@H](O)[C@@H](O)[C@@H](O[C@H]8[C@H](O)[C@@H](O)[C@@H](O[C@H]1[C@H](O)[C@H]2O)O[C@@H]8CN)O[C@@H]7CN)O[C@@H]6CN)O[C@@H]5CN)O[C@@H]4CN)O[C@@H]3CN [ACD, Per-6-amino-6-deoxy-β-cyclodextrin]","Estrogenic activity, result in words",[2],inactive
"[N-]=[N+]=NC[C@H]1O[C@@H]2O[C@H]3[C@H](O)[C@@H](O)[C@@H](O[C@H]4[C@H](O)[C@@H](O)[C@@H](O[C@H]5[C@H](O)[C@@H](O)[C@@H](O[C@H]6[C@H](O)[C@@H](O)[C@@H](O[C@H]7[C@H](O)[C@@H](O)[C@@H](O[C@H]8[C@H](O)[C@@H](O)[C@@H](O[C@H]1[C@H](O)[C@H]2O)O[C@@H]8CN=[N+]=[N-])O[C@@H]7CN=[N+]=[N-])O[C@@H]6CN=[N+]=[N-])O[C@@H]5C/N=[NH+]\[NH-])O[C@@H]4CN=[N+]=[N-])O[C@@H]3CN=[N+]=[N-] [Compound 2, Per-6-azido-6-deoxy-β-cyclodextrin]","Estrogenic activity, result in words",[2],inactive
"Per-6-(estradiol-17-(1H-1,2,3-triazol-4-yl))-6-deoxy-β-cyclodextrin [Compound 7EqCD]",Free EE2 in cell supernatant,"[3]; 7EqCD 10 nM, Ishikawa cells",< 50 pM
same,"Free estrogen (EE2 or E2) in cell supernatant, result in words",[3]; Ishikawa cell culture,EE2 was not observed above detection limits
same,EC50,[4],> 0.1 µM
